≈ marks a conversion by molar mass, not a printed value. Calls of active or inactive are those of the source. No cut-off for these calls is given here.

For assay [1], the system named is Staphylococcus aureus. As to the kind of experiment: Induction of intracellular oxidant species generation in Staphylococcus aureus ATCC 25923 after 1 hr by colorimetric based NBT assay. Type of assay: functional, organism-based. In outline: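 Cells at OD600 1.5 in HBSS mixed with 1 mg/mL aqueous NBT and agent (added from 2 mM stock) or DMSO/water, shaken for 1 h at 37 °C. Stopped with 0.1 M HCl and centrifuged; pellet formazan solubilized in DMSO/KOH/HBSS and read at OD560.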

Assay [2] deals with Staphylococcus aureus. As to the kind of experiment: Induction of intracellular oxidant species generation in Staphylococcus aureus ATCC 25923 by DCFH-DA dye based fluorescence assay. Type of assay: functional, organism-based. A digest of the protocol: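 OD600 1.5 suspension of S. aureus […] in HBSS given agent (from 2 or 10 mM stock), DMSO or water, then DCFH diacetate from a 100 μM stock in DMSO. Intracellular oxidation read by fluorescence (ex 485, em 535 nm).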

The next assay deals with Enterococcus faecalis. As to the kind of experiment: Antibacterial activity against vancomycin-susceptible Enterococcus faecalis ATCC 29212 assessed as zone of inhibition by disc diffusion method. In kind it is functional. (In agar diffusion tests the substance spreads into inoculated agar from a disc or well.)
Assay [3] concerns Staphylococcus aureus. As to the kind of experiment: Antibacterial activity against linezolid-resistant Staphylococcus aureus assessed as bacterial growth inhibition incubated for 20 hrs by broth dilution method. In kind it is functional. In outline: (§1)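 Broth microdilution: 0.5 McFarland suspension from an overnight culture, diluted 1:100 in cation-adjusted Mueller Hinton broth (CAMHB), given serial dilutions of test agent for 20 h at 37 °C. MIC is the lowest concentration with no visible growth.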
(In general: Broth dilution looks for growth in wells or tubes with falling amounts of substance.)

Assay [4] concerns Staphylococcus aureus. As to the kind of experiment: Antibacterial activity against methicillin-susceptible Staphylococcus aureus ATCC 25923 assessed as zone of inhibition by disc diffusion method. Type of assay: functional.
Another assay relates to Klebsiella pneumoniae. As to the kind of experiment: Antibacterial activity against multidrug-resistant Klebsiella pneumoniae ATCC 700603 assessed as zone of inhibition by disc diffusion method. Type of assay: functional.
Another assay deals with Bacillus anthracis. As to the kind of experiment: Antibacterial activity against Bacillus anthracis Sterne 34F2 assessed as zone of inhibition by disc diffusion method. Type of assay: functional.
Assay [5] concerns Staphylococcus aureus. As to the kind of experiment: Antibacterial activity against vancomycin-resistant Staphylococcus aureus clinical isolate 10 assessed as bacterial growth inhibition after 20 hrs by broth microdilution assay. Type of assay: functional. In outline: as §1
Another assay has as its system Escherichia coli. As to the kind of experiment: Antibacterial activity against beta-lactam resistant Escherichia coli BAA 2326 assessed as zone of inhibition by disc diffusion method. Type of assay: functional.
Assay [6] relates to Staphylococcus aureus. As to the kind of experiment: Antibacterial activity against vancomycin-resistant Staphylococcus aureus HIP11714 assessed as zone of inhibition by disc diffusion method. Type of assay: functional.
For assay [7], the system named is Staphylococcus aureus. As to the kind of experiment: Antibacterial activity against heterogeneous vancomycin-intermediate Staphylococcus aureus Mu3 ATCC 700698 assessed as bacterial growth inhibition incubated for 20 hrs by broth dilution method. Type of assay: functional. A digest of the protocol:
as §1

For assay [8], the system named is Staphylococcus aureus. As to the kind of experiment: Antibacterial activity against vancomycin-intermediate resistant Staphylococcus aureus Mu50 ATCC 700699 assessed as zone of inhibition by disc diffusion method. Type of assay: functional.
The test system of assay [9] is Staphylococcus aureus. As to the kind of experiment: Antibacterial activity against vancomycin-intermediate Staphylococcus aureus clinical isolate 12 assessed as bacterial growth inhibition after 20 hrs by broth microdilution assay. In kind it is functional. A digest of the protocol:
as §1

The test system of assay [10] is Staphylococcus aureus. As to the kind of experiment: Antibacterial activity against methicillin-susceptible Staphylococcus aureus ATCC 25923 assessed as bacterial growth inhibition incubated for 20 hrs by broth dilution method. Type of assay: functional. A digest of the protocol: as §1
For a further assay, the system named is Enterococcus faecium. As to the kind of experiment: Antibacterial activity against vancomycin-resistant Enterococcus faecium ATCC 700221 assessed as zone of inhibition by disc diffusion method. In kind it is functional.
Assay [11] concerns Staphylococcus epidermidis. As to the kind of experiment: Antibacterial activity against Staphylococcus epidermidis ATCC 14990 assessed as zone of inhibition by disc diffusion method. Type of assay: functional.
The subject of assay [12] is Staphylococcus aureus. As to the kind of experiment: Antibacterial activity against hospital acquired methicillin-resistant Staphylococcus aureus ATCC 43300 assessed as zone of inhibition by disc diffusion method. In kind it is functional.
For assay [13], the system named is Staphylococcus aureus. As to the kind of experiment: Antibacterial activity against heterogeneous vancomycin-intermediate resistant Staphylococcus aureus Mu3 ATCC 700698 assessed as zone of inhibition by disc diffusion method. In kind it is functional.
The test system of assay [14] is Staphylococcus aureus. As to the kind of experiment: Antibacterial activity against vancomycin-resistant Staphylococcus aureus HIP11714 assessed as inhibition of bacterial growth incubated for 20 hrs by broth microdilution method. In kind it is functional. Particulars: HIP11714, 20 h. In outline:
as §1

In another assay the test system is Pseudomonas aeruginosa. As to the kind of experiment: Antibacterial activity against Pseudomonas aeruginosa ATCC 15422 assessed as zone of inhibition by disc diffusion method. In kind it is functional.
Assay [15] has as its system Acinetobacter baumannii. As to the kind of experiment: Antibacterial activity against Acinetobacter baumannii ATCC 19606 assessed as zone of inhibition by disc diffusion method. Type of assay: functional.
In assay [16] the test system is Staphylococcus aureus. As to the kind of experiment: Antibacterial activity against vancomycin-intermediate resistant Staphylococcus aureus Mu50 ATCC 700699 assessed as bacterial growth inhibition incubated for 20 hrs by broth dilution method. In kind it is functional. A digest of the protocol:
as §1

The test system of the next assay is Enterobacter cloacae. As to the kind of experiment: Antibacterial activity against Enterobacter cloacae ATCC 23355 assessed as zone of inhibition by disc diffusion method. In kind it is functional.
Assay [17] deals with Staphylococcus aureus. As to the kind of experiment: Antibacterial activity against methicillin-resistant Staphylococcus aureus ATCC 43300 assessed as bacterial growth inhibition incubated for 20 hrs by broth dilution method. In kind it is functional. A digest of the protocol: as §1
The test system of assay [18] is Staphylococcus aureus. As to the kind of experiment: Antibacterial activity against community acquired methicillin-resistant Staphylococcus aureus BAA 1747 assessed as zone of inhibition by disc diffusion method. In kind it is functional.
For assay [19], the system named is Acinetobacter baumannii. As to the kind of experiment: Antibacterial activity against multidrug-resistant Acinetobacter baumannii BAA 1605 assessed as zone of inhibition by disc diffusion method. Type of assay: functional.

Consider `Oc1cc(Cl)ccc1Oc1ccc(Cl)cc1Cl`, for which the result with Staphylococcus aureus [1] and in the assay with Staphylococcus aureus [2] was Active.
On to `CCCCCSSc1ccccn1`, for which the “diameter of the inhibition zone (DIZ)” value with Enterococcus faecalis is recorded as 23 mm; in the assay on Staphylococcus aureus [4], 32 mm; in the assay with Klebsiella pneumoniae, 0 mm; in the assay with Bacillus anthracis it was more than 50 mm; in the assay on Escherichia coli, 0 mm; with Staphylococcus aureus [6], 22 mm. For the same compound, the “diameter of the inhibition zone (DIZ)” value in the assay with Staphylococcus aureus [8] was 24 mm; with Enterococcus faecium, 24 mm; in assay [11], more than 50 mm; with Staphylococcus aureus [12], 21 mm; with Staphylococcus aureus [13], 27 mm; in the assay on Pseudomonas aeruginosa, 0 mm. In addition, the “diameter of the inhibition zone (DIZ)” value was 0 mm with Acinetobacter baumannii [15], 8 mm in the assay on Enterobacter cloacae, 22 mm with Staphylococcus aureus [18] and 0 mm in the assay on Acinetobacter baumannii [19]. The minimum inhibitory concentration (MIC) (usually the least concentration at which growth counts as inhibited) in the assay on Staphylococcus aureus [3] was more than 50 µM; in the assay with Staphylococcus aureus [7], 50 µM (≈ 10.7 µg/mL); in the assay on Staphylococcus aureus [10], 50 µM (≈ 10.7 µg/mL); in the assay on Staphylococcus aureus [14], more than 50 µM; in the assay on Staphylococcus aureus [16], 50 µM (≈ 10.7 µg/mL); with Staphylococcus aureus [17] it was 50 µM (≈ 10.7 µg/mL). Besides, the MIC50 in the assay on Staphylococcus aureus [5] and in the assay with Staphylococcus aureus [9] was 50 µM (≈ 10.7 µg/mL) each time. Also, the MIC90 with Staphylococcus aureus [5] and with Staphylococcus aureus [9] was 50 µM (≈ 10.7 µg/mL) throughout.
With `CC(C)CCSSc1ccccn1`, the “diameter of the inhibition zone (DIZ)” value is reported as 0 mm in the assay with Enterococcus faecalis; 0 mm with Staphylococcus aureus [4]; 0 mm with Klebsiella pneumoniae; more than 50 mm with Bacillus anthracis; 0 mm in the assay with Escherichia coli; 14 mm with Staphylococcus aureus [6]. The “diameter of the inhibition zone (DIZ)” value in the assay with Staphylococcus aureus [8] is recorded as 12 mm; with Enterococcus faecium, 0 mm; in assay [11], more than 50 mm; in the assay on Staphylococcus aureus [12], 0 mm; with Staphylococcus aureus [13] it was 11 mm; in the assay on Pseudomonas aeruginosa, 0 mm. For the same compound, the “diameter of the inhibition zone (DIZ)” value in the assay with Acinetobacter baumannii [15], in the assay with Enterobacter cloacae, in the assay on Staphylococcus aureus [18] and in the assay with Acinetobacter baumannii [19] was 0 mm in each case.
